Some results are limits rather than exact numbers.

The text below walks through data of ChEMBL document CHEMBL5625166, “Disulfide-incorporated lipid prodrugs of cidofovir: Synthesis, antiviral activity, and release mechanism” (Eur J Med Chem, 2023).

Data set [1] relates to Vaccinia virus. Nature of the data set: Antiviral activity against VACV infected in Vero cells assessed as reduction in cytopathic effect incubated for 96 hrs by neutral red based spectrophotometric analysis. Type of data set: functional, organism-based. To be noted: Orthopoxvirus vaccinia. In general terms: Cytopathic effects are the visible damage that an infection or toxin causes in cultured cells.

Data set [2] can be described thus: Cytotoxicity against African green monkey Vero cells incubated for 72 hrs by neutral red based spectrophotometric analysis. Format: toxicity, cell-based. The settings on record: chlorocebus sabaeus. The method in brief: (§1)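 Cells seeded at 3 × 10^4 cells/well and grown 24 h at 37 °C, 5% CO2. Two-fold compound dilutions starting at 200.0 μM applied for 72 h. Neutral red (40 μg/mL) added for 4 h, cells washed and destained in ethanol/acetic acid. OD read at 540 nm against cell-free blanks. CC50 from triplicates.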

Data set [3] in a line: Therapeutic index, ratio of CC50 for African green monkey Vero cells to IC50 for VAVC infected in african green monkey Vero cells. Type of data set: toxicity. To be noted: read-out: Ratio CC50/IC50.
Data set [4] deals with Vaccinia virus. As to the kind of experiment: Antiviral activity against VACV infected in A549 cells assessed as reduction in cytopathic effect incubated for 96 hrs by neutral red based spectrophotometric analysis. To be noted: Orthopoxvirus vaccinia, A549, 96 h. Type of data set: functional, organism-based.
In a further data set the test system is A549. Nature of the data set: Cytotoxicity against human A549 cells incubated for 72 hrs by neutral red based spectrophotometric analysis. Type of data set: toxicity, cell-based. To be noted: a549, 72 h. The gist of the method: as §1
Data set [5] can be described thus: Therapeutic index, ratio of CC50 for human A549 cells to IC50 for VAVC infected in human A549 cells. Format: toxicity, cell-based. To be noted: read-out: Ratio CC50/IC50.
Data set [6] deals with Human adenovirus 5. As to the kind of experiment: Antiviral activity against AdV5 infected in A549 cells assessed as reduction in cytopathic effect incubated for 72 hrs by neutral red based spectrophotometric analysis. Type of data set: functional, organism-based. The settings on record: Human mastadenovirus C, A549, 72 h.
The nature of data set [7]: Therapeutic index, ratio of CC50 for human A549 cells to IC50 for AdV5 infected in human A549 cells. Type of data set: toxicity, cell-based. To be noted: read-out: Ratio CC50/IC50.
Data set [8] has as its system Human adenovirus 5. As to the kind of experiment: Potency index, ratio of BCV IC50 to test compound IC50 for antiviral activity against AdV5 infected in A549 cells assessed as reduction in cytopathic effect incubated for 72 hrs by neutral red based spectrophotometric analysis. Format: functional.
Another data set relates to Lipid bilayer. As to the kind of experiment: Induction of micelles formation in PBS at pH 7.4 by TEM analysis. Type of data set: physicochemical. The settings on record: buffer. The method in brief:
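Conjugates at 50.0 μM in pH 7.4 phosphate buffer, imaged by transmission electron microscopy for micelle formation.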

A short description of data set [9]: Stability of the compound in SGF after 120 mins. Type of data set: ADME. The settings on record: simulated gi fluid, 2 h. The method in brief:
(§2)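 Incubated in simulated gastric fluid at 37 °C, remaining compound measured at 120 min.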

The nature of data set [10]: Stability of the compound in SIF assessed as remaining compound after 360 mins. Format: ADME. The settings on record: read-out: Stability. The method in brief:
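Incubated in simulated intestinal fluid at 37 °C, remaining compound measured at 360 min.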

Data set [11] in a line: Stability in human plasma assessed as half life. Type of data set: ADME, cell-free. The gist of the method:
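Incubated in pooled human plasma at 37 °C, half-life determined.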

Data set [12] is described as follows: Stability of the compound in phosphate buffer at pH 7.4 assessed as compound remaining measured upto 400 mins in presence of GSH by HPLC method. Format: physicochemical. The settings on record: phosphate buffer with GSH, pH 7.4, read-out: Stability.
Data set [13] is described as follows: Stability of the compound in PBS at pH 7.4 assessed as micelles formation after 4 hrs in presence of GSH by TEM analysis. Format: physicochemical. To be noted: buffer, pH 7.4, 4 h. The method in brief: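 Micelles in pH 7.4 phosphate buffer re-imaged by TEM after 4 h incubation with GSH.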
A short description of data set [14]: Stability of the compound in phosphate buffer at pH 7.4 assessed as compound remaining measured after 360 mins in presence of GSH by HPLC method. Format: physicochemical. To be noted: phosphate buffer with GSH, read-out: Stability. The gist of the method:
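Conjugate incubated with 20 mM GSH in pH 7.4 phosphate buffer at 37 °C. Percent remaining monitored by HPLC over time, up to 360 min.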

The nature of data set [15]: Stability in SGF assessed as remaining compound after 120 mins. Format: ADME. The settings on record: read-out: Stability. The method in brief:
as §2

What is called IC50 is the point on the concentration scale where inhibition reaches its midpoint. Broadly, the CC50 is the concentration giving 50% cytotoxicity. For the molecule `CCCCCCCCCCCCCCCCSSCCCCOP(=O)(O)CO[C@H](CO)Cn1ccc(N)nc1=O.N`, the IC50 with Vaccinia virus [1] was 304 nM; in the data set with Vaccinia virus [4], 1650 nM; in the data set on Human adenovirus 5 [6] it was 134 nM. The CC50 in data set [2] was 12500 nM; with A549, 31000 nM. The selectivity ratio worked out at 41 in data set [3], 18.8 in data set [5] and 232 in data set [7]. For the same molecule, the “Ratio IC50” value with Human adenovirus 5 [8] is on record as 2. Also, the outcome in the data set on Lipid bilayer was Active. Also, the Stability entry in data set [9] is listed as “Stable”. Further, the remaining at 6 h in data set [10] is above 90%. In addition, in data set [11], the t1/2 was 4.375 h.
With `CCCCCCCCCCCCCCCCCCSSCCOP(=O)(O)CO[C@H](CO)Cn1ccc(N)nc1=O.N`, the IC50 turned out to be 141 nM in the data set with Vaccinia virus [1], 104 nM with Vaccinia virus [4] and 193 nM in the data set with Human adenovirus 5 [6]. In addition, the CC50 in data set [2] stood at 4900 nM; in the data set on A549, 14100 nM. For the same molecule, the selectivity ratio in data set [3] came to 34.8; in data set [5] it was 136; in data set [7], 73.1. In addition, in the data set on Lipid bilayer, the outcome was Active. Further, the remaining at 6.667 h in [12] was 93%. In data set [13], the Stability entry is recorded as “Stable”.
Take `CCCCCCCCCCCCCCSSCCOP(=O)(O)CO[C@H](CO)Cn1ccc(N)nc1=O.N`: the results for the IC50 in the data set with Vaccinia virus [1], with Vaccinia virus [4] and in the data set with Human adenovirus 5 [6] were 96 nM, 79 nM and 157 nM, respectively. Besides, the figures for the CC50 (in data set [2]; in the data set on A549) were 6530 nM and 14700 nM, respectively. Also, the selectivity ratio in data set [3] was 68; in data set [5], 186; in data set [7] it was 93.7. Also, the outcome with Lipid bilayer was Active. Further, the remaining at 6 h in data set [14] is 13%; in data set [10], above 90%. Further, the remaining at 2 h in data set [15] was found to be 77%. The t1/2 in data set [11] was determined as 2.144 h.
